# In ChEMBL document CHEMBL4138156, “Indole and Benzimidazole Bichalcophenes: Synthesis, DNA Binding and Antiparasitic Activity” (Eur J Med Chem, 2018):
# Calls of active or inactive are those of the source. The calls are words filed in the database; no cut-off is given here.
# What was measured:
# [1] = Binding affinity to poly(dA).poly(dT) DNA minor groove (unknown origin) assessed as positive induced CD signal at DNA:compound molar ratio of 20:2 to 20:10 by CD spectra analysis; assay type: nucleic-acid assay
# Summary of the method: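 Poly(dA).poly(dT) at 20 μM was titrated with compound at 25 °C in 10 mM MES, 100 mM NaCl, 1 mM EDTA, pH 7.4. CD spectra were recorded at different compound-to-DNA ratios.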
# [2] = test system: Trypanosoma brucei rhodesiense; assay: Antiprotozoal activity against bloodstream forms of Trypanosoma brucei rhodesiense STIB900 infected in NMR1 mouse at 5 mg/kg, ip administered daily for 4 consecutive days starting from day 3 to 6 post infection; assay type: functional
# Summary of the method: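 STIB900 acute-stage mouse infection model for T. b. rhodesiense (mimics acute African sleeping sickness). Dosing was 4 × 5 mg/kg i.p. The outcome was scored as cure of infected mice.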
# [3] = test system: Poly(dA-dT)oligonucleotide; assay: Binding affinity to poly(dA-dT)n DNA (unknown origin) assessed as change in melting temperature at 0.3 molar ratio of compound:DNA by spectrophotometric analysis; assay type: nucleic-acid assay
# Summary of the method: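 UV thermal melting of poly(dA-dT) in CAC 10 buffer (10 mM cacodylic acid, 1 mM EDTA, 100 mM NaCl, NaOH to pH 7.0) was run in 1 cm quartz cuvettes, ramping at 0.5 °C/min. DNA concentration was set from A260, with 0.3 mol compound per mol DNA and DNA alone as control. ΔTm was taken from the peak of the first-derivative (dA/dT) curves.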
# [4] = Selectivity index, ratio of IC50 for rat L6 cells to IC50 for Plasmodium falciparum K1 infected in human erythrocytes; assay type: toxicity, cell-based; settings: read-out: Ratio IC50
# Summary of the method: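 Ratio of IC50 in cultured L6 rat myoblast cells (cytotoxicity) to IC50 in an in vitro viability assay against chloroquine-resistant P. falciparum strain K1. P. falciparum IC50 values are the average of duplicate determinations.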
SMILES,Activity [1],Activity [2],ΔTm [3],selectivity ratio [4]
N=C(N)c1ccc2cc(-c3ccc(-c4ccc(C(=N)N)s4)s3)[nH]c2c1,Active,inactive,> 30 °C,–
N=C(N)c1ccc2cc(-c3ccc(-c4ccc(C(=N)N)s4)o3)[nH]c2c1,–,inactive,> 30 °C,–
N=C(N)c1ccc2cc(-c3ccc(-c4ccc(C(=N)N)o4)o3)[nH]c2c1,Active,inactive,–,1000

# Further lines, with some results ahead:
Activity [1],SMILES,Activity [2],ΔTm [3],selectivity ratio [4]
Active,N=C(N)c1ccc2nc(-c3ccc(-c4ccc(C(=N)N)s4)o3)[nH]c2c1,–,–,–
Active,N=C(N)c1ccc2nc(-c3ccc(-c4ccc(C(=N)N)o4)o3)[nH]c2c1,–,–,–
Active,N=C(N)c1ccc2nc(-c3ccc(-c4ccc(C(=N)N)s4)s3)[nH]c2c1,–,> 30 °C,–
